# HIF act: HIF pathway transcriptional activation. U2OS HRE-luciferase reporter, luminescence; normalized: DMSO 0%, desferrioxamine 100%. activation, % at 7.5 µM (by protocol). 300,000 tested, 0.32% active. AID 1910;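 active = mean activation of at least 10% of the iron chelator positive control signal, with at least half of replicates also reaching 10%; inconclusive = mean and replicate majority disagree about reaching 10%; inactive = mean and most replicates under 10%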
# PolyA inh: inhibitors of polyadenylation in S. cerevisiae; activity score, % at 12 µM; AID 1875; S. cerevisiae SKY197-pL101 polyadenylation reporter, beta-gal luminescence; efflux-impaired pdr1/pdr3 knockout yeast; score 100 = 6 SD above DMSO; 300,000 tested, 0.02% active;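 active = lowest replicate activity score at least 50, where 100 means six control SD above control mean; inconclusive = lowest score under 50 but half or more replicates reach 50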;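 note: yeast exposed to compound for 9 h at 30 °C; higher score means more reporter readthrough which indicates perturbed polyadenylation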
# CSC inhib: cancer stem cell inhibition | AID 2717 | cancer stem cell-like cells viability, luminescence | 300,000 tested, 1.1% active | inhibition, % at 7.5 µM; in the data active = inhibition above about 75%; inconclusive = no clear call, values can overlap the other calls; tested in HMLE shEcad cells
# Calb FLC: C. albicans growth modulation with fluconazole. C. albicans CaCi-2 (fluconazole-resistant clinical isolate) + fluconazole, Alamar Blue growth, 48 h. growth inhibition, % (concentration not given with the values). 300,000 tested, 0.57% active;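 active = growth inhibition above about 58% in most replicates, limit read from the data, passing the limit was not always enough; inconclusive = exactly half the replicates above a set limit; inactive = most replicates below a set limit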;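 note: all wells also contain fluconazole at 8 µg/ml as a sub-toxic cotreatment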
# Beta apoptosis: beta cell apoptosis inhibition. INS-1E cytokine-induced death, ATP luminescence, 48 h; percent of positive-control rescue, neutral wells zero. protection from apoptosis, % (test concentration not listed). 300,000 tested, 0.8% active. AID 435005;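 active = Every replicate reaches about 75%, or at least half do and their mean reaches it too, limit read from the data; inconclusive = At least half of replicates reach the limit but their mean does not; inactive = Under half of replicates reach the limit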;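 note: higher means more ATP so stronger rescue from cytokine killing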
# T cruzi inh: T. cruzi replication inhibition; AID 1885; T. cruzi beta-gal in NIH3T3, luminescence, 90 h; inhibition, % (test concentration not listed); 300,000 tested, 1.4% active;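 active = mean inhibition across valid replicates above about 55%, limit read from the data; inconclusive = mean below that limit but half or more replicates reach it; inactive = mean below it, under half of replicates reach it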;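 note: signal also drops with host cell toxicity which is not excluded here; higher percent means less beta-gal luminescence so fewer parasites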
#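 System – NIH/3T3 host cells with β-galactosidase reporter T. cruzi · Doses – single 50 nL compound addition per well in DMSO · Reagent – 5000 T. cruzi trypomastigotes/well · Medium – Low-serum DMEM with 2% FBS · Timing – ≥90 h infection period, 3 h prior cell attachment · Evaluation – parasite load inhibition, % · Technique – GalScreen luminescence, 60 min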
# Numbers stand for hits; - = inactive; ? = inconclusive; . = no result given. Hits are enriched below; roughly 3.1% of the tested compounds scored in any of these assays.
SMILES,HIF act,PolyA inh,CSC inhib,Calb FLC,Beta apoptosis,T cruzi inh
CCCCNC(=O)c1cc2cc(CC)ccc2[nH]1,-,-,-,-,.,-
CCn1ccnc1CN(C)C(=O)c1cc(COc2ccccc2SC)on1,-,-,-,-,-,-
COc1ccccc1CNC(=O)CCCc1nnc2n(C)c(=O)c3sccc3n12,-,-,-,-,-,-
CCOc1ccc(CN2CCN(Cc3cccn3-c3cccnc3)CC2CCO)cc1 (stereo unspecified),-,-,-,-,-,59.9
Cc1nn(Cc2c(Cl)cccc2Cl)c(C)c1NC(=O)c1cn(-c2ccccc2)nc1-c1ccccc1,-,-,165.4,-,106.4,-
COc1cccc(/C=C/C(=O)Nc2ccc(OC)nc2)c1,-,-,.,-,-,-
O=C(NCCN1CCCC1)c1ccc(Cl)cc1,-,-,-,-,-,-
Cc1cc[n+](CC(=O)c2ccccc2)c2ccccc12,-,-,-,-,117.0,-
COc1ccc(Cl)c(OC)c1C(=O)NC(=O)Nc1c(F)cc(F)cc1F,19.4,-,-,-,-,-
CCOC(=O)c1oc2ccc(CNC3CCCCC3)c(Cl)c2c1C,-,-,.,-,.,74
C#CCOCCOCCOCCNc1nc(N2CCN(C(=O)CCCCCCCCCCNC(=O)[C@H](CCCCN)n3cc(CCO)nn3)CC2)nc(N2CCN(C(=O)CCCCCCCCCCNC(=O)[C@@H]([C@H](C)O)n3cc(C)nn3)CC2)n1,.,.,-,.,-,.
CCn1c(NC(=O)c2cccs2)nc2ccccc21,-,-,-,78.1,-,-
COC(=O)c1csc2c(C(F)(F)F)cc(N3CCN(C(=O)Nc4ccccc4)CC3)nc12,-,-,-,-,-,-
CC(C)Oc1ccc(CNC(=O)CC(c2ccccc2)c2cc(Cl)ccc2O)cc1 (stereo unspecified),-,-,97,-,-,56
CC1S/C(=N/N=C/c2cccs2)NC1=O (stereo unspecified),-,-,-,-,.,-
COc1cc([N+](=O)[O-])cc(/C=N/NC(=O)CC#N)c1O,-,-,.,-,.,-
CCN1C(=O)C(CC(=O)Nc2ccc(OC)cc2)N(CCc2ccc(F)cc2)C1=S (stereo unspecified),-,-,-,-,-,-
COCCNC(=O)c1c[nH]c2ccc(S(=O)(=O)N(C)c3ccc(C)c(C)c3)cc2c1=O,-,-,-,-,-,-
Cc1cccc(N2CCN(c3nc(C)cc(C)c3C#N)CC2C)c1 (stereo unspecified),-,-,-,90.0,-,65.2
COc1ccc(C(=O)c2ccc(N3CCN(C(=O)c4ccc(F)cc4)CC3)c(F)c2)cc1Br,-,-,-,-,-,61
Cc1c(C(=O)OC/C(O)=C(\C#N)c2nc3ccccc3[nH]2)oc2ccccc12,-,-,-,-,-,-
CCCOc1ccc(-c2nn(-c3ccccc3)cc2/C=C2\SC(N)=NC2=O)cc1C,-,-,-,-,-,56
CCc1ccc2c(c1)C(c1ccc(N3CCOCC3)cc1)=NNC(c1ccncc1)=N2,-,-,-,-,-,59
Cc1ccc(C(=O)Nc2ncc(C)s2)o1,-,-,-,-,-,-
COc1ccccc1CN1CC(C(=O)N2CCC(C(=O)c3ccccc3)CC2)CCC1=O (stereo unspecified),-,-,-,-,-,-
SMILES,HIF act,PolyA inh,CSC inhib,Calb FLC,Beta apoptosis,T cruzi inh
O=C(Nc1ccc2c(c1)CCC2)c1ccccc1,-,-,-,-,-,-
O=C(CSc1nnc(-c2ccc(F)cc2)c2ccccc12)Nc1cccc(Cl)c1,-,-,-,-,-,60.3
CCOc1ccc(CN2CCN(Cc3cccc4c3OCO4)CC2CCO)cc1 (stereo unspecified),-,-,-,-,.,96.9
CCC(=O)c1ccc(N2CCN(C(=O)c3ccc(F)cc3)CC2)c(F)c1,-,-,-,-,-,-
O=c1c(Cl)c(NCc2ccccc2)cnn1C12CC3CC(CC(C3)C1)C2,-,-,77,?,-,-
Oc1ccc(Nc2nc(-c3ccccc3F)nc3ccccc23)cc1,-,-,-,-,-,-
COc1ccc(NS(=O)(=O)c2c(C)cc(C)cc2C)cn1,-,-,-,-,.,-
Cc1ccc(C(=O)Nc2ccccc2N2CCCCC2)o1,-,-,.,-,-,-
COc1cccc(/C=N\NC(=O)Cn2nnc3ccccc32)c1O,16,-,-,-,-,-
COc1ccc(NC(=O)CN2CCCCCC2)cc1OC,-,-,-,-,-,-

# Source: PubChem (Broad Institute)
